# Assay results of several laboratories.
# Each line is one published result; the experiments were not run side by side.
Compound,assay,test system,setting,quantity,value
CC[C@H](C)[C@H](NC(=O)[C@@H]1CCCN1C(=O)CNC(=O)[C@H](Cc1ccccc1)NC(=O)[C@H](CC(N)=O)NC(=O)[C@H](CC(N)=O)NC(=O)[C@H](CO)NC(=O)[C@H](CO)NC(=O)[C@H](Cc1c[nH]cn1)NC(=O)[C@H](CCCNC(=N)N)NC(=O)[C@H](CC(C)C)NC(=O)[C@H](Cc1ccccc1)NC(=O)[C@H](CCC(=O)O)NC(=O)[C@H](C)NC(=O)[C@H](CC(C)C)NC(=O)[C@H](CCCNC(=N)N)NC(=O)[C@H](CCC(N)=O)NC(=O)[C@@H](NC(=O)[C@H](C)NC(=O)[C@@H]1CSSC[C@H](NC(=O)[C@H](CCCCN)NC(=O)CC[C@H](NC(=O)CCCCCCCCCCCCCCCCCCC(=O)O)C(=O)O)C(=O)N[C@@H](CC(N)=O)C(=O)N[C@@H]([C@@H](C)O)C(=O)N[C@@H](C)C(=O)N[C@@H]([C@@H](C)O)C(=O)N1)[C@@H](C)O)C(=O)N[C@@H](CC(C)C)C(=O)N1CCC[C@H]1C(=O)N1CCC[C@H]1C(=O)N[C@H](C(=O)N[C@@H](CC(N)=O)C(=O)N[C@H](C(=O)NCC(=O)N[C@@H](CO)C(=O)N[C@@H](CC(N)=O)C(=O)N[C@H](C(=O)N1CCC[C@H]1C(N)=O)[C@@H](C)O)C(C)C)[C@@H](C)O,,"cynomolgus monkey, plasma","subcutaneous, 20 nmol/kg, single dose",AUC(0-inf),39.3 µM·h
CCN(CC)CCNC(=O)c1c(C)[nH]c(/C=C2\C(=O)Nc3ccc(F)cc32)c1C,metabolic stability,"human, liver microsomes","1 µM, pH 7.4",half-life,27.1 h
CCOC(=O)C1=C(CN2CCC[C@@H]2C(=O)Nc2ccc(B(O)O)cc2)NC(c2nccs2)=N[C@H]1c1ccc(F)cc1Br,,"CD-1 mouse, plasma","intravenous, 2 mg/kg",MRT(0-inf),0.57 h
Cc1nc2ccc(OCc3ccc(C(F)(F)F)cc3)cc2[nH]1,,"male BALB/c mouse, plasma","intravenous, 1 mg/kg",MRT(0-inf),1.54 h
CCCCCCOc1ccc2c(=O)c3c([nH]c2c1)CCCC3,metabolic stability,"human, liver microsomes","1 µM, pH 7.4",half-life,0.25 h
COC1=CC(c2ccc[nH]2)=N/C1=C\c1cc(Cc2ccc(OC(F)(F)F)cc2)c(C)[nH]1.Cl,,"male CD-1 mouse, liver","oral, 40 mg/kg, single dose",MRT(0-t),34.8 h
OCc1nc2ccc(NCc3ccc(C(F)(F)F)cc3)cc2[nH]1,,"male BALB/c mouse, plasma","oral, 10 mg/kg",MRT(0-inf),1.9 h
O=c1c2c([nH]c3cc(OCc4ccc(OC(F)(F)F)cc4)ccc13)CCCC2,metabolic stability,"human, liver microsomes","1 µM, pH 7.4",half-life,0.627 h
COC1=CC(c2ccc[nH]2)=N/C1=C\c1[nH]c(Cc2ccc(OC(F)(F)F)cc2)cc1Cc1ccc(OC(F)(F)F)cc1,,"male CD-1 mouse, plasma","oral, 40 mg/kg, single dose",MRT(0-t),23.1 h
NCc1cc2c(cc1F)C(=O)N(C1CCC(=O)NC1=O)C2 (stereo not shown),,"male cynomolgus monkey, plasma","oral, 0.3 mg/kg",AUC(0-inf),5.5 ng·h/mL
